These results are taken from ChEMBL document CHEMBL3271953, “Bridged aminotetralins. 4. Resolution of potent analgesics of the bridged aminotetralin type” (J Med Chem, 1976).

The source made the active and inactive calls.

The test system of series [1] is Rattus norvegicus. The experiment in a line: Analgesic activity in im dosed Charles River rat by tail flick test. The format is functional. The method, boiled down:
(§1)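 D'Amour-Smith rat tail-flick test. Compounds were given ip, im or po, and analgesic ED50 was derived. Doses are expressed as mg of base per kg and given as the hydrochloride or hydrobromide salt or as the free base. Some ED50s rest on two doses only.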
Background: Thermal pain tests record how soon the animal reacts.

The test system of series [2] is Rattus norvegicus. The experiment in a line: Analgesic activity in ip dosed Charles River rat by tail flick test. The series is classed as functional. The method, boiled down: as §1
In series [3] the test system is Rattus norvegicus. Description: Analgesic activity in po dosed Charles River rat by tail flick test. The series is classed as functional. In outline:
as §1

Series [4] relates to Rhesus monkey. The experiment in a line: Analgesic activity in po dosed monkey assessed as increase in shock threshold. The format is functional, organism-based. Particulars: Macaca mulatta.
Series [5] deals with Rhesus monkey. The experiment in a line: Narcotic antagonism activity in morphine-dependent rhesus monkey assessed as precipitation of withdrawal symptoms at 0.5 to 1 mg/kg, im. The series is classed as functional, organism-based. Particulars: Macaca mulatta.
Series [6] concerns Rhesus monkey. The experiment in a line: Narcotic antagonism activity in morphine-dependent rhesus monkey assessed as precipitation of withdrawal symptoms at 1 mg/kg, im measured for 10 hrs. The series is classed as functional, organism-based. Set-up: dose 1 mg/kg. Particulars: Macaca mulatta.
Series [7] relates to Rhesus monkey. The experiment in a line: Analgesic activity in monkey assessed as increase in shock threshold at 0.06 mg/kg, im. The following applies: Macaca mulatta. Set-up: dose 0.06 mg/kg. The format is functional, organism-based.
Series [8] is filed under the species Rattus norvegicus. The experiment in a line: Ratio of morphine ED50 to compound ED50 for analgesic activity in Charles River rat by tail flick test. The format is functional.
The nature of series [9]: Acute toxicity in po dosed rat. The series is classed as organism-based. The following applies: in vivo. In outline:
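Acute toxicity in rats after oral dosing, expressed as an LD50 in mg/kg.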

Series [10] deals with Rattus norvegicus. Description: Ratio of morphine ED50 to compound ED50 for analgesic activity in po dosed Charles River rat by tail flick test. The format is functional.
For series [11], the system named is Rattus norvegicus. The experiment in a line: Analgesic activity in Charles River rat at 20 mg/kg, po by tail flick test. Set-up: dose 20 mg/kg. The series is classed as functional, organism-based.
The mark [12] stands for this setting: Rattus norvegicus, Charles River, Tail, im, read-out: ED50.
[13] abbreviates: Rattus norvegicus, Charles River, Tail, ip, read-out: ED50.
Setting [14] is: Rattus norvegicus, Charles River, Tail, po, read-out: ED50.

The term ED50 denotes the dose at which the effect has come halfway, by size or by number of responders. As to `C[C@@]12CCCCCC(Cc3ccc(OC(=O)C4CC4)cc31)[C@@H]2N.Cl`, the ED50 amounted to 0.45 mg/kg in the series on Rattus norvegicus [1] (setting [12]) and 1.5 mg/kg in the series with Rattus norvegicus [2] (setting [13]).

On to `CC[C@@]12CCCCCC(Cc3ccc(O)cc31)[C@@H]2N` (stereo in doubt; (+)-2), for which the values for the ED50 in the series on Rattus norvegicus [3], with Rattus norvegicus [1] and with Rattus norvegicus [2] were 80 mg/kg, 2 mg/kg and 7.5 mg/kg, respectively.

As for `COc1ccc2c(c1)[C@@]1(C)CCCCCC(C2)[C@@H]1N.Cl` (stereo in doubt; (-)-5), the values for the ED50 in the series on Rattus norvegicus [3] (setting [14]), in the series with Rattus norvegicus [1] (setting [12]) and with Rattus norvegicus [2] were 3.5 mg/kg, 4.5 mg/kg and 2 mg/kg, respectively.

Regarding `CN1CC[C@]23c4c5ccc(O)c4O[C@H]2[C@@H](O)C=C[C@H]3[C@H]1C5` [MORPHINE], the results for the ED50 in the series with Rattus norvegicus [3] (setting [14]), with Rattus norvegicus [1] (setting [12]) and in the series with Rattus norvegicus [2] (setting [13]) were 15.9 mg/kg, 1.57 mg/kg and 4.43 mg/kg, respectively.

Compound `CC[C@@]12CC/C=C\CC(Cc3ccc(OC)cc31)[C@@H]2N.Cl` (stereo in doubt; (-)-3) showed an ED50 with Rattus norvegicus [2] of more than 6.25 mg/kg.

As for `CC[C@@]12CCCCCC(Cc3ccc(OC)cc31)[C@@H]2N.Cl` (mixture of isomers), the ED50 with Rattus norvegicus [1] was determined as 12 mg/kg; with Rattus norvegicus [2], 3.5 mg/kg.

With `CC[C@@]12CC/C=C\CC(Cc3ccc(O)cc31)[C@@H]2N.Cl` (stereo in doubt; (-)-4), the ED50 amounted to 4 mg/kg with Rattus norvegicus [1] and 9 mg/kg in the series on Rattus norvegicus [2].

Turning to `CC[C@@]12CCCCCC(Cc3ccc(O)cc31)[C@@H]2N` (mixture of isomers), the values for the ED50 with Rattus norvegicus [3], in the series with Rattus norvegicus [1] and in the series with Rattus norvegicus [2] were 10 mg/kg, 0.25 mg/kg and 3.7 mg/kg, respectively.

In the case of `CC[C@@]12CCCCCC(Cc3ccc(OC)cc31)[C@@H]2N.Cl` (stereo in doubt; (-)-1), the figures for the ED50 in the series on Rattus norvegicus [3], in the series on Rattus norvegicus [1] and in the series on Rattus norvegicus [2] were 7.5 mg/kg, 3.5 mg/kg and 3.3 mg/kg, respectively.

As for `C[C@@]12CCCCCC(Cc3ccc(O)cc31)[C@@H]2N` (stereo in doubt; (-)-6), in the series on Rhesus monkey [4], the Activity entry was “Dose-dependent effect”. For the same compound, the result in the series with Rhesus monkey [5], in the series on Rhesus monkey [6] and with Rhesus monkey [7] was Active.

On to `CC[C@@]12CCCCCC(Cc3ccc(O)cc31)[C@@H]2N` (stereo in doubt; (-)-2), for which the ED50 in the series with Rattus norvegicus [3] was determined as 3.5 mg/kg; in the series with Rattus norvegicus [1], 0.1 mg/kg; with Rattus norvegicus [2], 0.5 mg/kg. Besides, the “Ratio ED50” value in the series listed under Rattus norvegicus [8] is recorded as “<=15”.

For the compound `CC[C@@]12CC/C=C\CC(Cc3ccc(OC)cc31)[C@@H]2N.Cl` (stereo in doubt; (+)-3), the ED50 came out at 12.5 mg/kg in the series with Rattus norvegicus [1] (setting [12]) and 3.75 mg/kg with Rattus norvegicus [2] (setting [13]).

`COc1ccc2c(c1)[C@@]1(C)CCCCCC(C2)[C@@H]1N.Cl` (stereo in doubt; (+)-5) came in with an ED50 in the series with Rattus norvegicus [2] of more than 25 mg/kg.

As for `CC[C@@]12CCCCCC(Cc3ccc(OC)cc31)[C@@H]2N.Cl` (stereo in doubt; (+)-1), the figures for the ED50 with Rattus norvegicus [3], in the series with Rattus norvegicus [1] and in the series with Rattus norvegicus [2] were 30 mg/kg, 10 mg/kg and 10 mg/kg, respectively.

For `CC[C@@]12CC/C=C\CC(Cc3ccc(O)cc31)[C@@H]2N.Cl` (stereo in doubt; (+)-4), the ED50 with Rattus norvegicus [3] (setting [14]) was determined as 5 mg/kg; with Rattus norvegicus [1], 0.195 mg/kg; in the series on Rattus norvegicus [2] it was 0.8 mg/kg. For the same compound, the “Ratio ED50” value in the series listed under Rattus norvegicus [8] is recorded as “<=15”.

One may read the LD50 as the dose expected to kill half of the subjects tested. With `Br.C[C@@]12CCCCCC(Cc3ccc(O)cc31)[C@@H]2N` (stereo in doubt; (-)-6), the ED50 came to 2.05 mg/kg in the series with Rattus norvegicus [3], 0.12 mg/kg in the series on Rattus norvegicus [1] and 0.53 mg/kg in the series with Rattus norvegicus [2]. In addition, the LD50 in series [9] amounted to 200 mg/kg. Also, the results for the “Ratio ED50” value in the series listed under Rattus norvegicus [8] and in the series on Rattus norvegicus [10] were “<=15” and 8, respectively.

With `CC[C@@]12CCCCCC(Cc3ccc(OC)cc31)[C@@H]2N` (mixture of isomers), in the series with Rattus norvegicus [11], the outcome was Active.

With `Br.C[C@@]12CCCCCC(Cc3ccc(O)cc31)[C@@H]2N` (stereo in doubt; (+)-6), the figures for the ED50 with Rattus norvegicus [1] and in the series with Rattus norvegicus [2] were 95 mg/kg and more than 100 mg/kg, respectively.

Turning to `CC[C@@]12CC/C=C\CC(Cc3ccc(OC)cc31)[C@@H]2N.Cl` (mixture of isomers), the ED50 in the series on Rattus norvegicus [2] was 4.2 mg/kg.

In the case of `Br.C[C@@]12CCCCCC(Cc3ccc(O)cc31)[C@@H]2N` (mixture of isomers), the results for the ED50 with Rattus norvegicus [3], in the series on Rattus norvegicus [1] and in the series on Rattus norvegicus [2] were 10 mg/kg, 0.45 mg/kg and 1.11 mg/kg, respectively.

Compound `CC[C@@]12CC/C=C\CC(Cc3ccc(O)cc31)[C@@H]2N.Cl` (mixture of isomers) had an ED50 in the series on Rattus norvegicus [2] of 1.75 mg/kg.

For `COc1ccc2c(c1)[C@@]1(C)CCCCCC(C2)[C@@H]1N.Cl` (mixture of isomers), the ED50 in the series with Rattus norvegicus [2] worked out at 4.88 mg/kg.
